Measurements from different studies.
Compare with care: the assays were run in different laboratories.
Target: Serine/threonine-protein kinase pim-3 (PIM3, Homo sapiens, UniProt Q86V86)

COc1ccc2oc(-c3ccc4nc(N)oc4c3)c/c(=N\c3ccccc3NC(=O)CCN)c2c1  remaining binding (binding; 1 µM): 110%
CCCCC(=O)Nc1ccc(-c2ccc3ncn(CCC)c(=O)c3c2)cn1  remaining binding (binding, competition with immobilised ligand; 0.5 µM): 93%
C#Cc1cnc(Nc2ccnc(CO)c2)nc1Nc1ccccc1S(C)(=O)=NC#N (stereo not shown)  remaining signal (cell-free assay; 1 µM): 80%
C1=C/COCc2cc(ccc2OCCN2CCCC2)Nc2nccc(n2)-c2cccc(c2)COC/1  remaining binding (binding; 0.1 µM): 97%
C=CC(=O)N1CCC[C@@H](n2nc(-c3ccc(Oc4ccccc4)cc3)c3c(N)ncnc32)C1  inhibition (enzyme activity, inhibitor; 1 µM): 0%
CC(C)S(=O)(=O)c1ccc2nccc(Nc3ccc4sc(C5CCCC5)nc4c3)c2c1  activity vs control (enzyme activity, inhibitor; 1 µM): 104%
COc1ccc2[nH]c3c4[nH]c5ccc(OC)cc5c4c4c(c3c2c1)C(=O)NC4=O  remaining binding (binding; 1 µM): 2.6%
C=CC(=O)N1CCC([C@@H]2CCNc3c(C(N)=O)c(-c4ccc(Oc5ccccc5)cc4)nn32)CC1  inhibition (enzyme activity, inhibitor; 1 µM): 2%
C[C@H]1CC[C@H](n2c3cnccc3c3cnc(Nc4ccc5c(n4)CCN(C(=O)CO)C5)nc32)CC1  remaining signal (cell-free assay; 1 µM): 31%
N#Cc1ccc(NC(=O)Nc2ccccc2)cc1  remaining binding (cell-free assay, competition with immobilised ligand; 25 µM): 74%
